Where “and” joins values, the source holds several entries; their conditions need not be identical. Identical values can stand only once. Like-named read-outs stand apart in the source and are kept apart here.
Tests used:
[1] = model parameter; cited from earlier work
[2] = format: in vivo, human; conditions: caplet 855 nmol oral
[3] = format: in vivo, human
Summary of the method: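 Given after a ≥4-wk washout as an IV injection in 1.35 mL sterile saline (pH 7.0, 74 μg folate/mL). Blood was drawn from the opposite arm at 15 min, then every 30 min for 4 h. Plasma M+5/M+0 molar ratios were measured by LC-MS/MS. Amounts were converted to nmol/person from baseline microbiological plasma folate, blood volume and packed cell volume. Half-life came from a one-phase exponential fit to the descending plasma curve.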

[4] = Apparent absorption across the colon calculated with one-compartment model; format: in vivo, human
Summary of the method: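 Enteric-coated caplet with about 12.6% coating mass gain. The absorbed mass was estimated from plasma labeled 5-methyltetrahydrofolate concentration using a three-equation, one-compartment model of small-intestinal folate absorption. Volume of distribution was taken as 387 mL/kg body weight. t_lag, the time plasma enrichment stayed at baseline, was set at 1 h. Plasma was sampled hourly after pyloric passage until 2000, then at 24 and 48 h.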

[5] = 684 nmol (320 μg) cecal infusion after bowel cleansing; cited from earlier work
[6] = cited from earlier work
[7] = iv 214 nmol, individual subjects A-I

Row | Detection of [13C5]5-formyltetrahydrofolate (parent) in plasma after caplet ([2]; any subject) | 5-formyltetrahydrofolate Cmax (labeled, plasma) ([3]; iv 214 nmol, mean ± SEM, n = 9) [nmol] | Plasma enrichment with [13C5]5-formyltetrahydrofolate ([3]; plasma samples collected immediately after iv injection, mean ± SEM) [%] | Apparent absorption across the colon of the 855-nmol dose ([4]; caplet, one-compartment model, mean, excludes 2 subjects without plasma response) | bioavailability ([4]; human, plasma, oral, 855 nmol) [%] | Compound | Apparent volume of distribution (V) [1] [mL/kg body weight] | Cmax of [13C5]5-methyltetrahydrofolate in plasma ([2]; individual subjects A-F) | 5-formyltetrahydrofolate Cmax (labeled, plasma) [3, 7] | 5-methyltetrahydrofolate Cmax (labeled metabolite, plasma) [3, 7] | Rate of folate absorption after bolus infusion directly into the cecum [5] [nmol/h] | Apparent absorption in the small intestine ([6]; 500-nmol orally administered test dose) | Rate of folate absorption across the small intestine ([6]; oral bolus 421–569 nmol, estimated from published data)
1 |  |  |  |  |  | Nc1nc2ncc(CNc3ccc(C(=O)N[C@@H](CCC(=O)O)C(=O)O)cc3)nc2c(=O)[nH]1 [folate] | 387 |  |  |  |  |  | 
2 | did not detect | 13.5 ± 1.6 | 11.6 ± 1.5 | 46% and 46.2 ± 16.5% | 34.7 ± 14.3 | Nc1nc2c(c(=O)[nH]1)N(C=O)C(CNc1ccc(C(=O)N[C@@H](CCC(=O)O)C(=O)O)cc1)CN2 (stereo partly drawn) [[^13C5]5-formyltetrahydrofolate, [glutamyl-^13C5]-[6S]-5-formyltetrahydrofolic acid] |  | 0.5 nmol and 2.0 nmol and 3.7 nmol and 4.0 nmol and 1.6 nmol | 20.0 nmol and 10.2 nmol and 20.3 nmol and 7.1 nmol and 15.9 nmol and 14.1 nmol and 7.5 nmol and 10.9 nmol and 15.2 nmol | 6.8 nmol and 6.6 nmol and 10.2 nmol and 3.1 nmol and 7.8 nmol and 10.0 nmol and 5.0 nmol and 6.0 nmol and 5.8 nmol | 0.6 ± 0.02 | 38 ± 6% and 38% | ~ 34 nmol/h

— publication PMC4823011 (The American journal of clinical nutrition, 2014)
